Results as given in ChEMBL document CHEMBL3272082, “Racemic diastereoisomers of 1-amino-2-hydroxycyclopentanecarboxylic acid” (J Med Chem, 1976).
Active and inactive are the calls of the source. The calls are words filed in the database; no cut-off is given here.

Experiments:
[1] = Retardation factor of the compound in cyclohexylamine-water-methyl ethyl ketone-1-butanol at 1:2.5:5:5 ratio by paper chromatography; type: physicochemical; conditions: buffer
Method in brief: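 Paper chromatography in cyclohexylamine–water–methyl ethyl ketone–1-butanol (1:2.5:5:5). Rf values compared with allothreonine and threonine run in the same system.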

[2] = test system: Leuconostoc mesenteroides; assay: Antimicrobial activity against Leuconostoc mesenteroides 10830 assessed as growth inhibition up to 300 ug/ml; type: functional
Method in brief: (§1)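 Microbial growth toxicity tested by typical microbial procedures; each isomer at concentrations up to 300 μg/ml.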

Jensen sarcoma [3] = assay: Inhibition of growth of rat Jensen sarcoma cells assessed as new cells at 50 ug/ml after 72 hrs in presence of 50 ug/ml threonine and 26 ug/ml serine (reference value: 100%); type: functional; parameters: scale not given: the % may be the effect or the level left
Method in brief: (§2)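 Jensen sarcoma cells seeded at 400000 cells/flask in replicate flasks in McCoy's 7a medium with 10% fetal calf serum, gassed with 8% CO2–92% air, 37°, 24 hr, then counted for zero time. Medium replaced with fresh medium containing analog at 50 μg/ml, with threonine added as listed and serine in medium at 26 μg/ml. Medium renewed at 48 hr. New cells counted at 72 hr, expressed as % of control in normal medium.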

[4] = test system: Lactiplantibacillus plantarum; assay: Antimicrobial activity against Lactobacillus arabinosus 8014 assessed as growth inhibition up to 300 ug/ml; type: functional, organism-based; method in brief: as §1
Escherichia coli [5] = assay: Antimicrobial activity against Escherichia coli 9723 assessed as growth inhibition up to 300 ug/ml; type: functional, organism-based; method in brief: as §1
Jensen sarcoma [6] = assay: Inhibition of growth of rat Jensen sarcoma cells assessed as new cells at 50 ug/ml after 72 hrs in presence of 26 ug/ml serine (reference value: 100%); type: functional; parameters: scale not given: the % may be the effect or the level left; method in brief: as §2
Escherichia coli [7] = assay: Antimicrobial activity against Escherichia coli W assessed as growth inhibition up to 300 ug/ml; type: functional; method in brief: as §1
Jensen sarcoma [8] = assay: Inhibition of growth of rat Jensen sarcoma cells assessed as new cells at 50 ug/ml after 72 hrs in presence of 18 ug/ml threonine and 26 ug/ml serine (reference value: 100%); type: functional; parameters: scale not given: the % may be the effect or the level left; method in brief: as §2
Enterococcus faecalis = assay: Antimicrobial activity against Streptococcus faecalis 8043 assessed as growth inhibition up to 300 ug/ml; type: functional, organism-based; method in brief: as §1
Jensen sarcoma [9] = assay: Inhibition of growth of rat Jensen sarcoma cells assessed as new cells at 50 ug/ml after 72 hrs in presence of 25 ug/ml threonine and 26 ug/ml serine (reference value: 100%); type: functional; parameters: scale not given: the % may be the effect or the level left; method in brief: as §2

| SMILES | Rf [1] | growth inhibition (GI) [2] | Activity (Jensen sarcoma [3]) | growth inhibition (GI) [4] | growth inhibition (GI) (Escherichia coli [5]) | Activity (Jensen sarcoma [6]) | growth inhibition (GI) (Escherichia coli [7]) | Activity (Jensen sarcoma [8]) | growth inhibition (GI) (Enterococcus faecalis) | Activity (Jensen sarcoma [9]) |
| --- | --- | --- | --- | --- | --- | --- | --- | --- | --- | --- |
| C[C@H](O)[C@H](N)C(=O)O | 0.41 | – | – | – | – | – | – | – | – | – |
| N[C@@]1(C(=O)O)CCC[C@@H]1O (relative stereo) | 0.38 | inactive | 68% | inactive | inactive | 12% | inactive | 69% | inactive | – |
| N[C@@]1(C(=O)O)CCC[C@H]1O (relative stereo) | 0.45 | inactive | 68% | inactive | inactive | 12% | inactive | 68% | inactive | – |
| NC1(C(=O)O)CCCC1 [CYCLOLEUCINE] | – | – | – | – | – | 0% | – | – | – | 5% |
| C[C@@H](O)[C@H](N)C(=O)O [THREONINE] | 0.54 | – | – | – | – | – | – | – | – | – |
